Assay [1] has as its system SiHa cells. Briefly: Flow cytometry, DNA content by propidium iodide staining. As to conditions: 2 µM, 48 hours. Format: cell-based, human. In a few lines:
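Cells seeded at 1×105 per 60 mm dish; next day test compound or DMSO added for 48 hr. Cells trypsinized, PBS-washed, fixed in 80% ethanol, pelleted 500g 5 min, stained with PI (100 µL 2mg/ml PI plus 10 µg RNase A in 10 mL PBS). DNA content analysed by flow cytometry; apoptotic fraction taken from area under the corresponding histogram region.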

In assay [2] the target is E7 LxCxE peptide LxCxE peptide (Human papillomavirus type 16) (UniProt P03129). As to conditions: cited from earlier work.
E7 LxCxE peptide LxCxE peptide (Human papillomavirus type 16), sequence (P03129 whole entry, looked up, the tested form may be a part): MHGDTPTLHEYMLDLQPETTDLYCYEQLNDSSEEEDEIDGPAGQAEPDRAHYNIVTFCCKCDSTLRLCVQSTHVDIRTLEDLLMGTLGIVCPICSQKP
Assay [3] concerns the target T1, GST-pRbABC (residues 376–928) (UniProt P06400 376-928).
T1 sequence (looked up): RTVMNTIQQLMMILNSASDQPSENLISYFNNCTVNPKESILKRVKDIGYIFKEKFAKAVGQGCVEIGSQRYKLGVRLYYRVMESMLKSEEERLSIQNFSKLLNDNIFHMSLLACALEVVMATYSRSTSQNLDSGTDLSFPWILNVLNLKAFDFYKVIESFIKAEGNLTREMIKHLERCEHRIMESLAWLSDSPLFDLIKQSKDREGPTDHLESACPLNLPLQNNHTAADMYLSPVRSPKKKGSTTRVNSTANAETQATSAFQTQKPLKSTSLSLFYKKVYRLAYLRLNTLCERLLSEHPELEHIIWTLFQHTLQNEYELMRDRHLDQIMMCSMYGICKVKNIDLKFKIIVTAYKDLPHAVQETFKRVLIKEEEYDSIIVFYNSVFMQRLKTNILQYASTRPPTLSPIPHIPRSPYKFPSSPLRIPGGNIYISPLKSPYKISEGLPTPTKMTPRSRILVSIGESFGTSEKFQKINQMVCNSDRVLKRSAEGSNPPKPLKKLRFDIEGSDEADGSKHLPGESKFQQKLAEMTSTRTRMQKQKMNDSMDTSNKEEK
Description: ELISA. A general note: ELISA stands for enzyme-linked immunosorbent assay.

The term Kd denotes the constant that tells how readily two partners part at equilibrium.

The molecule `CN[C@@H]1C[C@H]2O[C@@](C)([C@@H]1OC)n1c3ccccc3c3c4c(c5c6ccccc6n2c5c31)C(=O)NC4` [staurosporine, Staurosporine] yielded an apoptotic cells in assay [1] of 34.3%.
As for pRb (from UniProt P06400), the equilibrium dissociation constant (Kd) in assay [2] was 0.11 µM.

B1: 6xHis-HPV1AE7_(CR2-3) (residues 16–93) (domain or fragment)
chain: EPSVLDLDLYCYEEVPPDDIEEELVSPQQPYAVVASCAYCEKLVRLTVLADHSAIRQLEELLLRSLNIVCPLCTLQRQ
In the case of B1, the binding result in assay [3] is reported as “binds”.

B2: 6xHis-Ad5E1A_(CR1-3) (residues 36–189) (domain or fragment)
chain: SHFEPPTLHELYDLDVTAPEDPNEEAVSQIFPDSVMLAVQEGIDLLTFPPAPGSPEPPHLSRQPEQPEQRALGPVSMPNLVPEVIDLTCHEAGFPPSDDEDEEGEEFVLDYVEHPGHGCRSCHYHRRNTGDPDIMCSLCYMRTCGMFVYSPVSE
For B2, the binding result in assay [3] is on record as “binds”.

The values above are taken from article PMC3334872 (Chemistry & biology, 2012).
